Test results published in paper PMC7501995 (Cell metabolism, 2020).
Entries after “also recorded” stand apart in the source; their conditions may differ.

Assays:
[1] = Off-target liability panel; settings: currently available panel
C57BL/6J mice = test: Oral administration in drinking water to wild-type C57BL/6J mice; type: in vivo, mouse
[2] = test system: C57BL/6J mice rendered diabetic by multiple low-dose STZ; test: Multiple low-dose STZ-induced diabetes in C57BL/6J mice; type: in vivo, mouse
TXNIP-deficient mice = test: SRI-37330 treatment of TXNIP-deficient mice; type: in vivo, mouse
[3] = test system: human islet gene expression; test: RNA sequencing of human islets; type: cell-based; settings: 25 mM glucose, 1 μM
In short: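 Human islets (IIDP; same-donor controls) held overnight at 5 mM glucose, then 24 h at 25 mM glucose with or without 1 µM test compound. RNA extracted with miRNeasy. Libraries prepared as TruSeq stranded mRNA and sequenced single-end at about 43 million reads/sample.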

[4] = C57BL/6J mice, oral 100 mg/kg/day
[5] = livers of treated C57BL/6J mice
[6] = male C57BL/6J mice, oral 100 mg/kg/day, 3 weeks

CS(=O)(=O)NCC1CCCN(c2ncnc3ccc(C(F)(F)F)cc23)C1 (centres unmarked) [SRI-37330, N-((1-(6-(trifluoromethyl)quinazolin-4-yl)piperidin-3-yl)methyl)methanesulfonamide]
off-target liabilities [1]: lack of off-target liabilities
fasting blood glucose (C57BL/6J mice; [4]): slightly, but significantly lower
fasting serum glucagon (C57BL/6J mice; [4]): lower
fasting serum insulin (C57BL/6J mice; [4]): unchanged
non-fasting blood glucose (C57BL/6J mice; C57BL/6J mice, oral 100 mg/kg/day, within 3 days, persisted 3 weeks): small but significant decrease in blood glucose levels
insulin tolerance test (ITT) (C57BL/6J mice; C57BL/6J mice, oral 100 mg/kg/day, 1 U/kg insulin i.p.): remained unaltered
intraperitoneal glucose tolerance test (GTT) (C57BL/6J mice; C57BL/6J mice, oral 100 mg/kg/day, 3 g/kg glucose i.p. after 4 h fast): consistently and significantly improved glucose tolerance
blood glucose during insulin-induced hypoglycemia (C57BL/6J mice; fasting mice, 15 min after insulin bolus 1 U/kg): able to maintain their blood glucose levels equally well to untreated controls
fatty liver (liver histology) (C57BL/6J mice; lean mice): did not lead to any fatty liver
liver expression of Pck1 and G6pc (C57BL/6J mice; [5]): lower expression
liver glycogen content (C57BL/6J mice; [5]): higher glycogen content
tolerability (C57BL/6J mice; male C57BL/6J mice, oral 100 mg/kg/day in drinking water, 3 weeks): well tolerated
body weight (C57BL/6J mice; [6]): no change in body weight
gross abnormalities in organs at sacrifice (C57BL/6J mice; [6]): no gross abnormalities in any organs
safety profile in vivo (C57BL/6J mice; mouse, in vivo): excellent safety profile in vivo
liver and serum triglyceride levels (C57BL/6J mice; treated C57BL/6J mice): lower liver and serum triglyceride levels
liver transaminase levels (C57BL/6J mice; treated C57BL/6J mice): did not cause any elevation in liver transaminase levels
urine glucose, fold lower than in untreated or empagliflozin-treated animals ([2]; STZ mice): more than 10 fold
blood glucose control compared to metformin or empagliflozin ([2]; STZ mice, drinking water): slightly better blood glucose control than metformin or empagliflozin
body weight at the end of the experiment ([2]; STZ mice, vs untreated): higher body weight
fasting blood glucose ([2]; STZ mice, vs untreated): lower fasting blood glucose
fasting serum insulin ([2]; STZ mice, vs untreated): higher; also recorded: almost two-fold elevation
serum triglycerides ([2]; STZ mice, only treatment with this effect): significantly lower serum triglycerides
fasting serum glucagon, fold lower than untreated ([2]; STZ-diabetic mice): 3.6 fold
effectiveness by oral gavage twice a day ([2]; STZ-induced diabetes, gavage 12 h apart): confirmed its effectiveness in obesity- as well as STZ-induced diabetes
dose-dependence of glucose lowering ([2]; oral gavage twice a day): dose-dependence of the glucose-lowering effects
glucose homeostasis and serum glucagon (TXNIP-deficient mice): no longer able to further improve glucose homeostasis or lower serum glucagon levels
serum glucagon levels (TXNIP-deficient mice): even elevated
BCL2L1 expression ([3]; confirmed by qRT-PCR): upregulated
CTGF expression ([3]; confirmed by qRT-PCR): upregulated
IGF-1R expression ([3]; confirmed by qRT-PCR): upregulated
MAFA expression ([3]; confirmed by qRT-PCR): upregulated
MLXIPL expression ([3]; confirmed by qRT-PCR): downregulated
NLRP1 expression ([3]; confirmed by qRT-PCR): lower expression
general transcription ([3]; three donors, 24 h, RNA sequencing): does not inhibit general transcription
